# Assay outcomes from PubChem BioAssay.
# CSC inhib – cancer stem cell viability inhibitors, primary screen, luminescence; cancer stem cell-like cells viability; inhibition, % at 7.5 µM; hit rate 1.1% among 300,000; AID 2717, 2010; in the data active = inhibition above about 75%; inconclusive = no clear call, values can overlap the other calls; tested in HMLE shEcad cells
# Calb FLC – C. albicans growth inhibition with fluconazole, primary screen, CaCi-2 strain, Alamar Blue fluorescence; C. albicans CaCi-2 (fluconazole-resistant clinical isolate) + fluconazole, 48 h; growth inhibition, % (test concentration not listed); hit rate 0.57% among 300,000;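 active = growth inhibition above about 58% in most replicates, limit read from the data, passing the limit was not always enough; inconclusive = exactly half the replicates above a set limit; inactive = most replicates below a set limit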;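 note: all wells also contain fluconazole at 8 µg/ml as a sub-toxic cotreatment; 0% = median of DMSO wells and 100% = median of geldanamycin control wells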
# Mdm2 MdmX PPI – inhibitors of human Mdm2-MdmX association, primary screen, cell-based, luminescence, split luciferase, SaOS-2, uHTS. SaOS-2 split-luciferase Mdm2/MdmX complementation. inhibition, % at 8 µM. hit rate 3% among 330,000. AID 485346, 2010;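 active = inhibition of at least 50% at 8 µM in the primary screen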
# Target sequence (O15151 whole entry, looked up): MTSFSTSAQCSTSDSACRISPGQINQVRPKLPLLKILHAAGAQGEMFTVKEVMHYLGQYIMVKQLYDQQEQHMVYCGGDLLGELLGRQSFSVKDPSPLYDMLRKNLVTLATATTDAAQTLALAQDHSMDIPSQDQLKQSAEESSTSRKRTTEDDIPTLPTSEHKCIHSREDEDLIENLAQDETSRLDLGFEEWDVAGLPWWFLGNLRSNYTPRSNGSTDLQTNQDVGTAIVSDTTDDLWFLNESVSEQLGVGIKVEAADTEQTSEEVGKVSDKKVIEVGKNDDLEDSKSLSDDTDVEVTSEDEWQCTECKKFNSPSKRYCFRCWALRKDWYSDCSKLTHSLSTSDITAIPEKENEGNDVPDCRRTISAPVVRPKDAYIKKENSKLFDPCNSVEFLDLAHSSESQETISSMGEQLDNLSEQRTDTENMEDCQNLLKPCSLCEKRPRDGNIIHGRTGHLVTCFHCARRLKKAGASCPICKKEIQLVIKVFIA
# Target sequence (Q00987 whole entry, looked up): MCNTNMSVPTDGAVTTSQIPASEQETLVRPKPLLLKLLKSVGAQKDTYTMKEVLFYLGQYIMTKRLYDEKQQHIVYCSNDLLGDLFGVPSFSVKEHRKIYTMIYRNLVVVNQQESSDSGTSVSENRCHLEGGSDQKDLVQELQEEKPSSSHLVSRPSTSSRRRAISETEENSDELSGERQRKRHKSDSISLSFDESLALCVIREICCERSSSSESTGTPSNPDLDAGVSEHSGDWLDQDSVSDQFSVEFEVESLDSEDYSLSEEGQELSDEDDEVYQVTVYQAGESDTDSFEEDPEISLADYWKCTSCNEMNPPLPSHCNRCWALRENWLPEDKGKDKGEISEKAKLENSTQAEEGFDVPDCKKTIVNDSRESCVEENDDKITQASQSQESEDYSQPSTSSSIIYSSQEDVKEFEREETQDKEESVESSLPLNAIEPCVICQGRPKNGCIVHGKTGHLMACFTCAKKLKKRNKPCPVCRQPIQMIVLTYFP
# SKKanGAS inh – S. pyogenes SKKanGAS growth inhibitors in kanamycin, primary screen, streptokinase expression inhibitor project, SKKanGAS strain, BacTiter-Glo luminescence; 6 h; inhibition, % at 7.5 µM; hit rate 1.3% among 300,000;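 active = mean replicate score, as percent of positive control median, at least 50; inconclusive = mean below 50 but one replicate at or above 50; inactive = mean and every replicate below 50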;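 note: strain carries kanamycin resistance gene driven by streptokinase promoter and grows in 40 µg/ml kanamycin; loss of luminescence reflects streptokinase promoter inhibition or plain growth inhibition; 0% = median of DMSO wells and 100% = positive control at its reference dose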
# Beta apoptosis – inhibitors of cytokine-induced beta cell apoptosis, primary screen, luminescence; INS-1E cytokine-induced death, ATP luminescence, 48 h; percent of positive-control rescue, neutral wells zero; protection from apoptosis, % (no concentration beside the values); hit rate 0.8% among 300,000; AID 435005, 2010;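 active = Every replicate reaches about 75%, or at least half do and their mean reaches it too, limit read from the data; inconclusive = At least half of replicates reach the limit but their mean does not; inactive = Under half of replicates reach the limit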;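 note: 0% = cytokine-treated negative control wells and 100% = positive control rescue; higher means more ATP so stronger rescue from cytokine killing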
# T cruzi repl – inhibitors of intracellular T. cruzi growth, primary screen, luminescence, NIH3T3 host cells; T. cruzi beta-gal in NIH3T3, 90 h; inhibition, % (test concentration not listed); hit rate 1.4% among 300,000; AID 1885, 2009;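 active = mean inhibition across valid replicates above about 55%, limit read from the data; inconclusive = mean below that limit but half or more replicates reach it; inactive = mean below it, under half of replicates reach it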;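 note: signal also drops with host cell toxicity which is not excluded here; 0% = plate median of DMSO wells and 100% = zero luminescence signal; higher percent means less beta-gal luminescence so fewer parasites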
#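 System – NIH/3T3 host cells with β-galactosidase reporter T. cruzi · Doses – single 50 nL compound addition per well in DMSO · Reagent – 5000 T. cruzi trypomastigotes/well · Medium – Low-serum DMEM with 2% FBS · Timing – ≥90 h infection period, 3 h prior cell attachment · Evaluation – parasite load inhibition, % · Technique – GalScreen luminescence, 60 min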
# Mdm2-MdmX conf – Mdm2-MdmX complex disruptors, retested hits, confirmation, luminescence, single concentration. inhibition, % at 8 µM. hit rate 55% among 10,000. shares compounds with Mdm2 MdmX PPI. Mdm2-MdmX binding, luminescent assay; in the data active = inhibition above about 40%
# Full FLuc ctr – full-length luciferase signal inhibition, confirmation, counter-screen for Mdm2/MdmX interaction inhibitor project, cell-based, single concentration, SaOS-2 | shares compounds with Mdm2 MdmX PPI | SaOS-2 full-length luciferase counterscreen, luminescence | inhibition, % at 8 µM | hit rate 77% among 6,200;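 active = mean inhibition at 8 µM reaching about 37%, which flags the compound as non-specific, limit read from the data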;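 note: p53-null SaOS-2 cells with luciferase driven by a doxycycline-inducible promoter; compound on cells about two nights before reading with doxycycline added after day one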
# Active calls of the source: *; ? = inconclusive; · = no result given. Rows were chosen to be rich in hits. Some 5.7% of all compounds tested hit in one or more screens of this group.
SMILES,CSC inhib,Calb FLC,Mdm2 MdmX PPI,SKKanGAS inh,Beta apoptosis,T cruzi repl,Mdm2-MdmX conf,Full FLuc ctr
CN(C)C1=NC(N(C)C)=NP(N(C)C)(N(C)C)=N1,-4,30,7,4,-4,-5,·,·
COc1cc2c(c(OC)c1OC)-c1ccc(O)cc1[C@@H](NC(C)=O)CC2,4,0,63*,-3,59,14,65*,107*
COC(=O)C1=C(c2ccc(F)cc2OCc2ccccc2)C[C@@H]2CC[C@H]1N2C(=O)NC1CCN(Cc2ccccc2)CC1,14,·,76*,·,0,·,37,60*
C=CC[C@@H](CC/C=C/C=C/CC/C=C\[C@@H]1CSC([C@@H]2C[C@@H]2C)=N1)OC,·,·,56*,·,·,·,49*,114*
CCCCCCn1c(=O)c(C(=O)Nc2cnccn2)c(O)c2ccccc21,41,7,61*,64*,28,-4,52*,46*
CC1CCCC(C)N1/N=C/c1c[nH]c2ccc(Br)cc12 (configuration not stated),·,4,52*,0,4,18,27,·
COc1cc2c3cc1Oc1cc(ccc1O)C[C@@H]1c4c(cc(OC)c(O)c4Oc4ccc(cc4)C[C@H]3N(C)CC2)CCN1C,7,-13,92*,-1,1,26,76*,50*
COC(=O)C1=C(c2ccc(-c3ccccc3)c(F)c2)C[C@@H]2CC[C@H]1N2C(=O)NCCOc1ccccc1Cl,27,·,42,·,3,·,·,·
CC(=O)OC1C2CCC1C(N1CCCC1)CC2 (configuration not stated),-8,-5,-2,0,·,-7,·,·
c1ccc(CCCN2CCN(CCOC(c3ccccc3)c3ccccc3)CC2)cc1,69,·,50*,-2,14,33,34,80*
C/C=C(\C)C(=O)OC1C(C)=C2C(C1OC(=O)CCCCC)C(C)(OC(C)=O)CC(OC(=O)CCC)C1(O)C2OC(=O)C1(C)O (configuration not stated),101*,24,82*,31,107*,10,64*,24
O=C1/C(=C/c2ccccc2)C[C@@]2(O)[C@H]3Cc4ccc(O)c5c4[C@@]2(CCN3CC2CC2)C1O5 (some centres not stated),·,·,100*,·,·,·,100*,51*
O=c1[nH]c(=O)n(C2CCCCCC2)c(O)c1C=NCc1cccnc1,-10,5,-11,2,·,-24,·,·
N#CC(C#N)=C(N)c1cccnc1,5,-2,55*,-6,·,-8,-24,·
Fc1ccc(C(OCCN2CCN(CCCc3ccccc3)CC2)c2ccc(F)cc2)cc1,98*,·,83*,5,102*,36,59*,30
COc1cc2c(c(OC)c1OC)-c1ccc(O)c(=O)cc1[C@@H](NC(C)=O)CC2,53,·,50,·,-5,·,·,·
C=C1C(=O)O[C@@H]2C[C@@H](C)[C@H]3C=CC(=O)[C@]3(O)C[C@@H]12,3,26,58*,1,2,-32,-8,·
CCCCCC(=O)N[C@@H](c1ccccc1)[C@@H](O)C(=O)O[C@H]1C[C@@]2(O)[C@@H](OC(=O)c3ccccc3)C3[C@](C)(C(=O)[C@H](O)C(=C1C)C2(C)C)[C@@H](OC1OCC(O)C(O)C1O)C[C@H]1OC[C@@]31OC(C)=O (some centres not stated),47,-1,57*,5,7,16,60*,52*
CCc1cc(=O)oc2c(C)c(OCC(=O)N3C[C@H]4C[C@@H](C3)c3cccc(=O)n3C4)ccc12,-2,0,-6,2,·,-5,·,·
COC(=O)C1=C(c2ccc(F)cc2OCc2ccccc2)C[C@@H]2CC[C@H]1N2C(=O)NCCNC(C)=O,9,·,15,·,1,·,·,·
CC(C)(O)/C=C/C(=O)[C@](C)(O)C1[C@H](O)C[C@@]2(C)C3CC=C4C(C[C@H](O)[C@@H](O)C4(C)C)[C@]3(C)C(=O)C[C@]12C (some centres not stated),53,·,98*,·,52,·,94*,7
COC(=O)C[C@]1(C(=O)OC)CN(C#N)N(c2ccc(Cl)cc2)C12c1ccccc1-c1ccccc12,0,-6,99*,-28,112*,49,7,·
CCOC(=O)C1=CC(=C2C(=O)N(CC)C(=S)N(CC)C2=O)c2ccccc2O1,10,13,18,3,-5,-12,·,·
CN1CCC(c2c[nH]c3ccccc23)C1 (configuration not stated),1,1,-26,17,-2,4,·,·
Cc1cccc(N2CCc3c2nc2ccccc2c3N)c1,7,?,9,1,22,39,·,·
SMILES,CSC inhib,Calb FLC,Mdm2 MdmX PPI,SKKanGAS inh,Beta apoptosis,T cruzi repl,Mdm2-MdmX conf,Full FLuc ctr
Cc1nc2ccc(Cl)cc2c(=O)n1-c1ccccc1Cl,-9,6,4,2,·,-24,·,·
CC(C)CNP(=S)(c1ccccc1)C(C)(C)C (configuration not stated),0,-1,4,4,-2,-4,·,·
CC[C@H]1C2C[C@H]3[C@@H]4N(C)c5ccccc5C45C[C@H](C2[C@H]5O)N3[C@@H]1O (some centres not stated),-5,·,23,·,2,·,·,·
COc1cc2c(cc1O)C[C@H]1c3c(cc(O)c(OC)c3-2)CCN1C,-10,·,12,·,-3,·,·,·
N=C1c2ccccc2CN1c1cccc([N+](=O)[O-])c1,-12,7,-4,-13,-2,1,·,·
COC(=O)C1=C(c2ccc(F)cc2OCc2ccccc2)C[C@@H]2CC[C@H]1N2C(=O)NCc1ccccc1,24,·,14,·,5,·,·,·
COC(=O)[C@@H]1[C@@H](C(=O)OC)C2(c3ccccc3-c3ccccc32)N(c2ccc(Cl)cc2)N1C#N,-10,-7,101*,0,50,56*,18,·
COc1ccc2c(c1)[C@@]13CCC=C[C@H]1[C@@H](C2)NCC3,-10,·,22,·,1,·,·,·
